Test results from article PMC2810141 (Biochemistry, 2008).
Entries after “also recorded” stand apart in the source; their conditions may differ.

Experiments:
human P4H [1] = molecular target: T1, human P4H (Homo sapiens, UniProt P13674); experiment: HPLC-based assay of P4H enzymatic activity; assay type: biochemical; conditions: for Product formation as substrate for P4H: HPLC (for Mtp also mass spectrometry), data not shown; for Substrate or Inhibitor: PEG-Gly–Tyr–Yaa–GlyOEt, 50 mM Tris–HCl pH 7.8, P4H 90 nM, α-ketoglutarate 500 μM; for Substrate or Inhibitor / kcat / Km / kcat/KM / kcat/KM relative to that of the Pro-containing peptide: HPLC-based assay; for Substrate or Inhibitor / kcat / Km / kcat/KM: 5 min, 30 °C; for kcat / Km / kcat/KM: pH 7.8, P4H 90 nM, substrate 0.05–3 mM, mean ± SE of three replicates; for kcat / Km: Michaelis–Menten fit
In short: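 Human P4H from a previously reported preparation at 90 nM, in 50 mM Tris–HCl pH 7.8 with BSA 1 mg/mL, catalase 100 μg/mL, DTT 100 μM, ascorbate 2 mM, FeSO4 50 μM and α-ketoglutarate 500 μM. Started with tetrapeptide (0.05–3 mM; ethanol stock), run 5 min at 30 °C, then boiled 60 s. Triplicates. C18 HPLC; substrate:product ratio from A214; Michaelis–Menten fit.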

human P4H [2] = molecular target: T1, human P4H; experiment: [14C]CO2-release assay from [1-14C]α-ketoglutarate; assay type: biochemical; conditions: substrate at 10% of KM; duplicate
In short: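 Release of [14C]CO2 from [1-14C]α-ketoglutarate. Component levels as in the HPLC assay, except P4H at 395 nM. Each peptide tested at 10% of its KM from the HPLC assay. Run in duplicate; the decarboxylation rate without peptide was subtracted. Rate (μM/min) expressed as % of the Pro-containing peptide.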

P4H = conditions: binds to the enzyme, not hydroxylated; ref [33]; cited from earlier work

T1 sequence (P13674 18-534): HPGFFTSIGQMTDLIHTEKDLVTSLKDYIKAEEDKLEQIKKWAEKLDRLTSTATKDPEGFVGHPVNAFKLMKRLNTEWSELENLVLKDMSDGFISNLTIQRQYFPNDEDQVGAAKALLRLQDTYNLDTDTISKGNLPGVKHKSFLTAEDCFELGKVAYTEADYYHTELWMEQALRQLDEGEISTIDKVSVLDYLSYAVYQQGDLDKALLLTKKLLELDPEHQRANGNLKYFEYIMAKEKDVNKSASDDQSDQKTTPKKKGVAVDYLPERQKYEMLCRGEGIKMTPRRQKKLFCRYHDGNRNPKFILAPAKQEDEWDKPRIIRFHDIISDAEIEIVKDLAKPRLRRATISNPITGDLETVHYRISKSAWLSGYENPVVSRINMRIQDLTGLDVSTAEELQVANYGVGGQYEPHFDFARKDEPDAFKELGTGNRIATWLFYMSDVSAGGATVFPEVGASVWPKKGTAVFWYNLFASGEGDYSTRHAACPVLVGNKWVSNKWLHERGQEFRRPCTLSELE
T1 sequence (P07237 18-508 partner): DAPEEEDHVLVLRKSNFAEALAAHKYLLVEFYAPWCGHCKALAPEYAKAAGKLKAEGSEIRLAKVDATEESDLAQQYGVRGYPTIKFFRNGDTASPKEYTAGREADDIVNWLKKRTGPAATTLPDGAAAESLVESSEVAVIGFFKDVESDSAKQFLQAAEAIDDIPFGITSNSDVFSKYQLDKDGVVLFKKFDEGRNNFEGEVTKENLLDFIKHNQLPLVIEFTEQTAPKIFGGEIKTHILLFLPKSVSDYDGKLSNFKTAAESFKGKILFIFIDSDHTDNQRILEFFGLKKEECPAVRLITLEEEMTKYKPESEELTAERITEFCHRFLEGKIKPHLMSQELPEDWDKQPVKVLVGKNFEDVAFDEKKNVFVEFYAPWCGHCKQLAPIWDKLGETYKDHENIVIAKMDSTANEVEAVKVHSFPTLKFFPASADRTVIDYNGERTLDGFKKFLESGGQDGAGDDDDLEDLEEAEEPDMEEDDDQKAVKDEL

Substance | Product formation as substrate for P4H (human P4H [1]) | Substrate or Inhibitor (human P4H [1]) | kcat (human P4H [1]) [s⁻¹] | Km (human P4H [1]; SEM) [µM] | kcat (human P4H [1]; SEM) [s⁻¹] | kcat/KM (human P4H [1]) | kcat/KM relative to that for dansyl-Gly–Phe–Pro–GlyOEt (human P4H [1]; comparator value from ref [18]) [fold] | % of Pro (rate of CO2 release) (human P4H [2]) [%] | kcat/KM relative to that of the Pro-containing peptide (human P4H [1]) [%] | Inhibition of P4H enzymatic activity (P4H)
Cbz-Gly–Tyr–Mtp–GlyOEt | No product was detected | Neither | – | – | – | – | – | – | – | –
PEG-Gly–Tyr–Kep–GlyOEt | not found to be a substrate | neither substrates nor inhibitors; also recorded: Neither | – | – | – | – | – | – | – | –
PEG-Gly–Tyr–Pro–GlyOEt | – | Substrate | 6 | 580 ± 30 | 6 ± 0.12 | 10 ± 0.6 10^3 M^−1s^−1 | 3 | 100 | – | –
PEG-Gly–Tyr–Thp–GlyOEt | – | Substrate | – | 6400 ± 1400 | 7.83 ± 0.983 | 1.2 ± 0.3 10^3 M^−1s^−1 | – | 6 | 12 | –
PEG-Gly–Tyr–flp–GlyOEt | No product formation was detected | Substrate | 4.17 | 1600 ± 300 | 4.17 ± 0.35 | 2.7 ± 0.5 10^3 M^−1s^−1 | – | 26 | 27 | –
polyproline | – | – | – | – | – | – | – | – | – | competitive inhibitor
